Experimental data taken from ChEMBL document CHEMBL1132976, “Biarylcarbamoylindolines are novel and selective 5-HT(2C) receptor inverse agonists: identification of 5-methyl-1-[[2-[(2-methyl-3-pyridyl)oxy]- 5-pyridyl]carbamoyl]-6-trifluoromethylindoline (SB-243213) as a potential antidepressant/anxiolytic agent” (J Med Chem, 2000).
The source made the active and inactive calls. The rule behind the calls is not given here.

Experiments:
Rattus norvegicus [1] = experiment: Dose required to reverse mCPP induced hypolocomotion in rats after oral administration; IA=inactive; type: functional, organism-based
How it was run: (§1)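 Rat hypolocomotion model. The test compound was given orally, and mCPP was given at 7 mg/kg ip 30 min before the test. ID50 (mg/kg po) is the dose that reverses mCPP-induced hypolocomotion by 50%.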

[2] = target: T1, 5-hydroxytryptamine receptor 2A (Homo sapiens, UniProt P28223); experiment: Binding affinity towards human cloned 5-hydroxytryptamine receptor 2A in HEK293 cells, using [3H]ketanserin as radioligand.; type: cell-based
How it was run: (§2)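 Competition binding at human cloned receptors expressed in HEK 293 cells. Radioligands: [3H]ketanserin for 5-HT2A, [3H]5-HT for 5-HT2B, [3H]mesulergine for 5-HT2C. Values are pKi, given as the mean of at least two determinations, each within 0.2 log unit of the mean.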

[3] = target: Serotonin 2 receptors; 5-HT2a & 5-HT2c (Homo sapiens) (UniProt P28223+P28335); experiment: Selectivity index determined from binding affinities of 5-HT2C and 5-HT2A.; type: protein assay
[4] = target: T2, 5-hydroxytryptamine receptor 2C (Homo sapiens, UniProt P28335); experiment: Binding affinity towards human cloned 5-hydroxytryptamine receptor 2C in HEK293 cells, using [3H]mesulergine as radioligand.; type: cell-based; how it was run: as §2
T2 sequence (P28335 whole entry): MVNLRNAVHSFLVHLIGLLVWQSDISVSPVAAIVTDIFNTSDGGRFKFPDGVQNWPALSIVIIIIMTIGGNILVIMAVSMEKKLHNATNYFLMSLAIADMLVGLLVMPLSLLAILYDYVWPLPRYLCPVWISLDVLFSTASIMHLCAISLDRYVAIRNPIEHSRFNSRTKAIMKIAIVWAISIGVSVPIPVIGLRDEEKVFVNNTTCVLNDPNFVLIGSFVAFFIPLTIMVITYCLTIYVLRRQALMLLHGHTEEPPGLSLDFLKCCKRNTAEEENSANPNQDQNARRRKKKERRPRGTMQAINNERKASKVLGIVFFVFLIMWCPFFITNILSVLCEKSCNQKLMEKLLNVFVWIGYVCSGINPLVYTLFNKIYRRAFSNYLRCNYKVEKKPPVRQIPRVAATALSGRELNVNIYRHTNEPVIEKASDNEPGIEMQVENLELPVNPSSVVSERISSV

[5] = target: T3, 5-hydroxytryptamine receptor 2B (Homo sapiens, UniProt P41595); experiment: Binding affinities towards human cloned 5-hydroxytryptamine 2B receptor in HEK293 cells using [3H]5-HT as radioligand.; type: cell-based; how it was run: as §2
[6] = target: Serotonin receptor (2b and 2c) (Homo sapiens) (UniProt P41595+P28335); experiment: Selectivity index determined from the binding affinities of 5-HT2C and 5-HT2B.; type: protein assay
Rattus norvegicus [7] = experiment: Dose required to reverse mCPP induced hypolocomotion in rats after oral administration; NA=inactive; type: functional, organism-based; how it was run: as §1
[8] = target: T3, 5-hydroxytryptamine receptor 2B; experiment: Displacement of [3H]5-HT from human 5-hydroxytryptamine 2B receptor expressed in HEK293 cells; type: cell-based; how it was run: as §2
Cytochrome P450 1A2 [9] = target: T4, Cytochrome P450 1A2 (Homo sapiens, UniProt P05177); experiment: Inhibition of heterologously expressed human cytochrome P450 1A2.; type: ADME
T4 sequence (P05177 whole entry): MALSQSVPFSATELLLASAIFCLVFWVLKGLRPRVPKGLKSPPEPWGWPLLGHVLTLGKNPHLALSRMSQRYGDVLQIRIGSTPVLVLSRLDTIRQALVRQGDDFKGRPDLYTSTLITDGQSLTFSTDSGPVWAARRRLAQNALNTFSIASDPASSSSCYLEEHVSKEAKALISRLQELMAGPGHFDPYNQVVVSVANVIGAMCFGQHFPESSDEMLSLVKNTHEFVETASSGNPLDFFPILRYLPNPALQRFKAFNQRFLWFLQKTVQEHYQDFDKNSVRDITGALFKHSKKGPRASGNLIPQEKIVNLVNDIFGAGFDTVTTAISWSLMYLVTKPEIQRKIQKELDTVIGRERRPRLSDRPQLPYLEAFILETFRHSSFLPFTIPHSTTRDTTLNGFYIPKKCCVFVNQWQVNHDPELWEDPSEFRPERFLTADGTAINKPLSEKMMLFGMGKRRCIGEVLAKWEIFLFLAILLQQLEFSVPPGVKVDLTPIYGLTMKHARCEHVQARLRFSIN
How it was run: (§3)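 Heterologously expressed human CYP1A2 in an isoform-selective assay. Substrate: caffeine N3-demethylation at 500 µM, at the substrate Km.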

Cytochrome P450 2D6 = Cytochrome P450 2D6 (Homo sapiens, UniProt P10635); experiment: Inhibition of heterologously expressed human cytochrome P450 2D6; type: ADME
Cytochrome P450 2C9 = Cytochrome P450 2C9 (Homo sapiens, UniProt P11712); experiment: Inhibition of heterologously expressed human cytochrome P450 2C9; type: ADME
Rattus norvegicus [10] = experiment: Dose required to reverse mCPP induced hypolocomotion in rat after oral administration.; type: functional; details: read-out: ID50 (the source's name); how it was run: as §1
Cytochrome P450 3A4 = Cytochrome P450 3A4 (Homo sapiens, UniProt P08684); experiment: Inhibition of heterologously expressed human cytochrome P450 3A4; type: ADME
Cytochrome P450 2C19 = Cytochrome P450 2C19 (Homo sapiens, UniProt P33261); experiment: Inhibition of heterologously expressed human cytochrome P450 2C19; type: ADME
Cytochrome P450 1A2 [11] = target: T4, Cytochrome P450 1A2; experiment: Inhibition of heterologously expressed human cytochrome P450 1A2; type: ADME; how it was run: as §3
[12] = target: T3, 5-hydroxytryptamine receptor 2B; experiment: Displacement of [3H]5-HT from human 5-hydroxytryptamine 2B receptor expressed in HEK293 cells; compound is insoluble; type: cell-based; how it was run: as §2
[13] = target: T5, 5-hydroxytryptamine receptor 2C (Homo sapiens) (UniProt P28335); experiment: Displacement of [3H]mesulergine from human 5-hydroxytryptamine 2C receptor expressed in HEK293 cells; compound insoluble; type: cell-based; how it was run: as §2
T5 sequence (whole entry): T2 sequence (P28335 whole entry)

[14] = target: T1, 5-hydroxytryptamine receptor 2A; experiment: Displacement of [3H]ketanserin from human 5-hydroxytryptamine 2A receptor expressed in HEK293 cells; compound is insoluble; type: cell-based; how it was run: as §2
Rattus norvegicus [15] = experiment: Dose required to reverse mCPP induced hypolocomotion in rats after oral administration; type: functional; how it was run: as §1

T1 sequence (P28223 whole entry): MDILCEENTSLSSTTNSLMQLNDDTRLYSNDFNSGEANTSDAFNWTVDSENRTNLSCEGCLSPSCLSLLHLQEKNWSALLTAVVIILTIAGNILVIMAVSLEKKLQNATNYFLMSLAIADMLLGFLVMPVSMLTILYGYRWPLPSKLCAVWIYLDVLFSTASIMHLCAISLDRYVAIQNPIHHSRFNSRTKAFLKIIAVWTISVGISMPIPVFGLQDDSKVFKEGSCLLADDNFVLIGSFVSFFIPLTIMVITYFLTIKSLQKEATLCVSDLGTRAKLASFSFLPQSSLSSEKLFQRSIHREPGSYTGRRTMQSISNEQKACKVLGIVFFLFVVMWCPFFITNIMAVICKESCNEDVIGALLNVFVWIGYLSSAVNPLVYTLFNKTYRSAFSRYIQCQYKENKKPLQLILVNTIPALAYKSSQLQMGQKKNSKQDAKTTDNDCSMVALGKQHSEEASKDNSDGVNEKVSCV
Serotonin 2 receptors; 5-HT2a & 5-HT2c (Homo sapiens), sequence (P28223 whole entry, looked up, one chain of several): as the sequence (P28223 whole entry) above
T3 sequence (P41595 whole entry): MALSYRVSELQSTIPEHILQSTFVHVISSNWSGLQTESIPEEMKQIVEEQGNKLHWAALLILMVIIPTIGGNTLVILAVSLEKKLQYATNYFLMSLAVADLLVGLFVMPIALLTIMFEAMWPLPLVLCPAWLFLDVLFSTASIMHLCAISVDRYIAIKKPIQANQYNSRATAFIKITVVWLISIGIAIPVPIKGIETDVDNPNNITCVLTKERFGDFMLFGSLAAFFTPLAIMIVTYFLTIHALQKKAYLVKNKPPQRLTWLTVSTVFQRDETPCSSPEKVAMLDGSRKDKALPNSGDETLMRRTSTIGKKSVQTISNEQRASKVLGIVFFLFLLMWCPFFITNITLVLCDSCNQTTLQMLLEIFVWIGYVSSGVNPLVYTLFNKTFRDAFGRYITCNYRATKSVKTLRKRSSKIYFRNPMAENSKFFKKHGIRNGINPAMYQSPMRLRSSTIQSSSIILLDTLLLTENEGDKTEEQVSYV
Cytochrome P450 2C19, sequence (P33261 whole entry): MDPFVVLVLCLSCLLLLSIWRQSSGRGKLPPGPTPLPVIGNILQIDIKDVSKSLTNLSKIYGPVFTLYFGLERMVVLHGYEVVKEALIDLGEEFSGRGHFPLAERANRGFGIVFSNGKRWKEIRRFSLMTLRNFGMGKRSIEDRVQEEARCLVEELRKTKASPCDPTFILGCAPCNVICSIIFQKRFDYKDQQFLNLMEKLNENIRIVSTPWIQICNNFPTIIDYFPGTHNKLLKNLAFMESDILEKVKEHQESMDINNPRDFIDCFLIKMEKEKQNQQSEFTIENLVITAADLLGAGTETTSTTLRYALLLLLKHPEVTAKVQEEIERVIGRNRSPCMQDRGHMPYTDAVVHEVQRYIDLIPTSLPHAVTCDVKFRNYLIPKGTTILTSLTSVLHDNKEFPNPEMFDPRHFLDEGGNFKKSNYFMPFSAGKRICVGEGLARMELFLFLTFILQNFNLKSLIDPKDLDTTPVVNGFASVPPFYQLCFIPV
Cytochrome P450 3A4, sequence (P08684 whole entry): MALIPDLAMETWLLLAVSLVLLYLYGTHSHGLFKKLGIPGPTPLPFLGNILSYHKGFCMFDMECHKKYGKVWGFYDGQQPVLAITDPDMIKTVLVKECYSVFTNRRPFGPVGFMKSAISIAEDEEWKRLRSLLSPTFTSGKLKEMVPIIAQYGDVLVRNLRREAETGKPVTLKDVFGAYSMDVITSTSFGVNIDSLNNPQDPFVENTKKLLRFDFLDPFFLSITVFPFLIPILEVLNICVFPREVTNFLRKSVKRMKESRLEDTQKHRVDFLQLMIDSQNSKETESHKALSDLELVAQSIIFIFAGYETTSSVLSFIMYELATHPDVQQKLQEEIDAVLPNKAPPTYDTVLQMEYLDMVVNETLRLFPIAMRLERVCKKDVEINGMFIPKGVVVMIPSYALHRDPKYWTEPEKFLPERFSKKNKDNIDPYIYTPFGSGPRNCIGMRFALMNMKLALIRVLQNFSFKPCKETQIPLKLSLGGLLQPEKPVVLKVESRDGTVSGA
Cytochrome P450 2C9, sequence (P11712 whole entry): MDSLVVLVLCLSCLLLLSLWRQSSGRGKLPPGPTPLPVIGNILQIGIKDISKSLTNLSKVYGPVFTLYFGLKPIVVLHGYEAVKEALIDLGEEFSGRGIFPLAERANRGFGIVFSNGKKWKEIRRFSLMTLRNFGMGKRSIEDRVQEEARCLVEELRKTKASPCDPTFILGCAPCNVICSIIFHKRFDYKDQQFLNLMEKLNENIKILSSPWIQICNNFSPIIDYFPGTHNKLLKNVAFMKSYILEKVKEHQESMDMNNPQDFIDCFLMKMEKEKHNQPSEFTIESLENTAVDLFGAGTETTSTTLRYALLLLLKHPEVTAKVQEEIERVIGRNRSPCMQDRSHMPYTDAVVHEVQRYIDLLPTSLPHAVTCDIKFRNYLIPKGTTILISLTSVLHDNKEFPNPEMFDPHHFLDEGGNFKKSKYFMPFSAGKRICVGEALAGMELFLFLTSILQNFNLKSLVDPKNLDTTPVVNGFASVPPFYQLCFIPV
Cytochrome P450 2D6, sequence (P10635 whole entry): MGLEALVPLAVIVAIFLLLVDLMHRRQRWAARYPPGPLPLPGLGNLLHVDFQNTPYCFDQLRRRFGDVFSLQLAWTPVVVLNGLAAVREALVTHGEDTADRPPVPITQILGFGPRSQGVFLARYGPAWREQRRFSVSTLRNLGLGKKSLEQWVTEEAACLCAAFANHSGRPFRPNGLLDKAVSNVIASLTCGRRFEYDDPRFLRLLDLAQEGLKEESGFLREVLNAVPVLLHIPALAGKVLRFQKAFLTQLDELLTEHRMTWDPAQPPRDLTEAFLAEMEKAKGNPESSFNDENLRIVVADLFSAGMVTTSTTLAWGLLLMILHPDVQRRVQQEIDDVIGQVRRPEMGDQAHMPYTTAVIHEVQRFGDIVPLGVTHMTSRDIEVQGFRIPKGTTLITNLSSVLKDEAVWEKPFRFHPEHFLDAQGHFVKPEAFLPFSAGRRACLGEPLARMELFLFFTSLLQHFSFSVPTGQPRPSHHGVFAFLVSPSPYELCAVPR

| SMILES | ED50 (Rattus norvegicus [1]) | Ki [2] [nM] | Selectivity [3] | Ki [4] [nM] | Ki [5] [nM] | Selectivity [6] | ED50 (Rattus norvegicus [7]) | Ki [8] [nM] | IC50 (Cytochrome P450 1A2 [9]) [nM] | IC50 (Cytochrome P450 2D6) [nM] | IC50 (Cytochrome P450 2C9) [nM] | ED50 (Rattus norvegicus [10]) [mg/kg] | IC50 (Cytochrome P450 3A4) [nM] | IC50 (Cytochrome P450 2C19) [nM] | IC50 (Cytochrome P450 1A2 [11]) [nM] | Log Ki [12] | Log Ki [13] | Log Ki [14] | ED50 (Rattus norvegicus [15]) [mg/kg] |
| --- | --- | --- | --- | --- | --- | --- | --- | --- | --- | --- | --- | --- | --- | --- | --- | --- | --- | --- | --- |
| COc1cc2c(cc1C(F)(F)F)N(C(=O)Nc1ccc(C(C)(C)C)c(-c3cccnc3)c1)CC2 | inactive | 1000 | 320 | 3.16 | 39.8 | 13 | – | – | – | – | – | – | – | – | – | – | – | – | – |
| COc1cc2c(cc1C(F)(F)F)N(C(=O)Nc1ccc(-c3cccnc3)nc1)CC2 | – | > 10000 | > 2000 | 5.01 | – | 2 | inactive | 10 | 7000 | – | – | – | – | – | – | – | – | – | – |
| COc1cc2c(cc1C(F)(F)F)N(C(=O)Nc1cc(F)cc(-c3cccnc3)c1)CC2 | – | 126 | 130 | 1 | 10 | 10 | – | – | 28000 | 21000 | 82000 | 0.7 | 9000 | > 100000 | – | – | – | – | – |
| Cc1cc2c(cc1C(F)(F)F)N(C(=O)Nc1ccc(Oc3cccnc3C)nc1)CC2 [SB-243213] | – | 158 | 160 | 1 | 100 | 100 | – | – | – | > 100000 | 23000 | 0.7 | > 100000 | > 100000 | > 100000 | – | – | – | – |
| COc1cc2c(cc1C(F)(F)F)N(C(=O)Nc1ccc(-c3ccccc3)nc1)CC2 | – | – | – | – | – | – | – | – | – | – | – | – | – | – | – | Insoluble | Insoluble | Insoluble | – |
| COc1cc2c(cc1C(F)(F)F)N(C(=O)Nc1cncc(-c3cnccc3C)c1)CC2 | – | 100 | 250 | 0.398 | – | 15 | – | 6.31 | 200 | – | – | – | – | – | – | – | – | – | 5 |
